Type in all cases: functional
For test [1], the system named is Candida albicans. The experiment in a line: Minimum inhibitory concentration was determined for Candida albicans strain B311, by a microtiter broth dilution assay. In a few lines:
(§1)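 Twofold broth dilution in yeast carbon base medium with 200 μg/mL sodium glutamate, compounds 250 to 0.25 μg/mL. Inoculum grown in YCB-glutamate 15 h at 37 °C; final ~10⁴ cfu/mL. Incubated at 37 °C, read at 24 and 48 h for growth inhibition; MIC taken as lowest inhibiting concentration.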

In test [2] the test system is Candida albicans. Description: Minimum inhibitory concentration was determined for Candida albicans strain 759, by a microtiter broth dilution assay. The procedure, abridged:
as §1

In test [3] the test system is Candida albicans. The experiment in a line: Zone developed against Candida albicans, when a 25.0 ug/disc was added.
For test [4], the system named is Candida albicans. The experiment in a line: Zone developed against Candida albicans, when a 6.0 ug/disc was added.
The test system of test [5] is Candida albicans. Description: Zone developed against Candida albicans, when a 3.0 ug/disc was added.
The test system of test [6] is Candida albicans. Description: Zone developed against Candida albicans, when a 12.5 ug/disc was added.
In test [7] the test system is Candida albicans. Description: Zone developed against Candida albicans B-311, when a 12.5 ug/disc was added.
In test [8] the test system is Candida albicans. Description: Zone developed against Candida albicans, when a 25.0 ug/disc was added; 25-31.

Converted amounts (≈) assume the structure as drawn. Square brackets hold non-standard residues; d marks the D form. Peptide text beside a SMILES is read from it. Phe(3-F) = N[C@@H](Cc1cccc(F)c1)C(=O)O

Consider `N[C@@H](Cc1cccc(F)c1)C(=O)O`, for which the MIC with Candida albicans [1] and in the test on Candida albicans [2] was more than 250 µg/mL each time.
For `C[C@H](N)C(=O)N[C@@H](C)C(=O)N[C@@H](C)C(=O)O.C[C@H](NC(=O)[C@H](C)NC(=O)[C@@H](N)Cc1cccc(F)c1)C(=O)O`, the Zone size in the test on Candida albicans [3], in the test with Candida albicans [4], with Candida albicans [5] and in the test on Candida albicans [6] was 0 mm throughout.
Take `C[C@H](N)C(=O)N[C@@H](C)C(=O)N[C@@H](C)C(=O)O.C[C@H](NC(=O)[C@@H](N)Cc1cccc(F)c1)C(=O)O`: the Zone size with Candida albicans [3], with Candida albicans [4], in the test with Candida albicans [5] and with Candida albicans [6] was 0 mm in each case.
In the case of `C[C@H](NC(=O)[C@H](C)NC(=O)[C@@H](N)Cc1cccc(F)c1)C(=O)O.N[C@@H](Cc1c[nH]cn1)C(=O)O`, the Zone size with Candida albicans [7] was found to be 25 mm.
As for `C[C@H](N)C(=O)N[C@@H](C)C(=O)O.C[C@H](NC(=O)[C@H](C)NC(=O)[C@@H](N)Cc1cccc(F)c1)C(=O)O`, the Zone size with Candida albicans [3] came to 24 mm; in the test with Candida albicans [4], 16 mm; with Candida albicans [5], 0 mm; in the test with Candida albicans [6], 18 mm.
For `C[C@H](NC(=O)[C@@H](N)Cc1cccc(F)c1)C(=O)O.NCC(=O)N[C@@H](Cc1ccccc1)C(=O)O` the same measures were 0 mm, 0 mm, 0 mm and 0 mm.
As to `C[C@H](NC(=O)CN)C(=O)O.C[C@H](NC(=O)[C@@H](N)Cc1cccc(F)c1)C(=O)O`, the Zone size in the test on Candida albicans [4] was 0 mm; in the test with Candida albicans [5] it was 0 mm; in the test with Candida albicans [8], 25 mm; in the test on Candida albicans [6] it was 0 mm.
`CC[C@H](C)[C@H](N)C(=O)O.C[C@H](NC(=O)[C@H](C)NC(=O)[C@@H](N)Cc1cccc(F)c1)C(=O)O`: in the test with Candida albicans [7], the Zone size came out at 27 mm.
On the same count and under the same terms, in the case of `C[C@H](NC(=O)[C@H](C)NC(=O)[C@@H](N)Cc1cccc(F)c1)C(=O)O.N[C@@H](CC(=O)O)C(=O)O` it was 26 mm.
Regarding `C[C@H](NC(=O)[C@H](C)NC(=O)[C@@H](N)Cc1cccc(F)c1)C(=O)O.NCC(=O)N[C@@H](Cc1ccccc1)C(=O)O`, the Zone size with Candida albicans [3], in the test with Candida albicans [4], with Candida albicans [5] and in the test with Candida albicans [6] was 0 mm throughout.
As for `C[C@H](NC(=O)CN)C(=O)O.C[C@H](NC(=O)[C@H](C)NC(=O)[C@@H](N)Cc1cccc(F)c1)C(=O)O`, the Zone size came to 25 mm in the test with Candida albicans [3], 0 mm in the test with Candida albicans [4], 0 mm in the test on Candida albicans [5] and 18 mm in the test on Candida albicans [6].
As for `C[C@H](N)C(=O)N[C@@H](C)C(=O)O.C[C@H](NC(=O)[C@@H](N)Cc1cccc(F)c1)C(=O)O`, the Zone size in the test on Candida albicans [3], with Candida albicans [4], with Candida albicans [5] and in the test with Candida albicans [6] was 0 mm throughout.
Molecule `C[C@H](NC(=O)[C@H](C)NC(=O)[C@@H](N)Cc1cccc(F)c1)C(=O)O.N[C@@H](Cc1c[nH]c2ccccc12)C(=O)O` returned a Zone size with Candida albicans [7] of 24 mm.
`C[C@H](NC(=O)[C@H](C)NC(=O)[C@@H](N)Cc1cccc(F)c1)C(=O)O.N[C@@H](Cc1ccccc1)C(=O)O` registered a Zone size in the test with Candida albicans [7] of 0 mm.
Regarding `C[C@H](NC(=O)[C@H](N)Cc1cccc(F)c1)C(=O)O`, the minimal inhibitory concentration (MIC) in the test on Candida albicans [1] and against Candida albicans [2] was more than 200 µg/mL throughout.
`C[C@H](NC(=O)[C@H](C)NC(=O)[C@@H](N)Cc1cccc(F)c1)C(=O)O.O=C(O)[C@@H]1CCCN1` gave a Zone size in the test on Candida albicans [7] of 27 mm.
As for `CSCC[C@H](NC(=O)[C@H](CCSC)NC(=O)[C@H](N)Cc1cccc(F)c1)C(=O)O`, the MIC against Candida albicans [1] and against Candida albicans [2] was more than 250 µg/mL in each case.
For the molecule `CSCC[C@H](NC(=O)[C@H](CCSC)NC(=O)[C@@H](N)Cc1cccc(F)c1)C(=O)O`, the minimal inhibitory concentration (MIC) against Candida albicans [1] was 8 µg/mL (≈ 18 µM); against Candida albicans [2], 63 µg/mL (≈ 141 µM).
Consider `C[C@H](NC(=O)[C@@H](N)Cc1cccc(F)c1)C(=O)O`, for which the minimal inhibitory concentration (MIC) against Candida albicans [1] stood at 2 µg/mL (≈ 7.87 µM); in the test with Candida albicans [2], 4 µg/mL (≈ 15.7 µM).
Take `C[C@H](NC(=O)[C@H](C)NC(=O)[C@H](N)Cc1cccc(F)c1)C(=O)O`: the minimal inhibitory concentration (MIC) in the test with Candida albicans [1] and against Candida albicans [2] was more than 250 µg/mL in each case.
For the molecule `C[C@H](NC(=O)[C@H](C)NC(=O)[C@@H](N)Cc1cccc(F)c1)C(=O)O`, the Zone size with Candida albicans [7] amounted to 24 mm. Also, the MIC against Candida albicans [1] is 0.5 µg/mL (≈ 1.54 µM); in the test on Candida albicans [2], 2 µg/mL (≈ 6.15 µM).
For `C[C@H](N)C(=O)N[C@@H](C)C(=O)N[C@@H](Cc1cccc(F)c1)C(=O)O` (H-Ala-Ala-[Phe(3-F)]-OH), the minimum inhibitory concentration (MIC) with Candida albicans [1] was 2 µg/mL (≈ 6.15 µM); with Candida albicans [2], 63 µg/mL (≈ 194 µM).

These data come from ChEMBL document CHEMBL1122465, “Transport of antimicrobial agents using peptide carrier systems: anticandidal activity of m-fluorophenylalanine--peptide conjugates” (1983).
